“And” between values parts separate entries of the source, which are not always exact repeats. Identical values can stand only once.
Experiments:
Type in all cases: toxicity, cell-based
Fibroblast = test: Multiplex assay against human fibroblast
In short: (§1)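 Imaging took place on a CQ1 microscope at 37°C and 5% CO2 once compound had been added to live cells stained at seeding with Hoechst33342, BioTracker Green Microtubule Cytoskeleton Dye, MitoTracker Red and Annexin V Alexa Fluor 680. CellPathfinder machine-learning gating classed cells as Hoechst high-intensity objects or normal cells, classed normal cells as having healthy, pyknosed or fragmented nuclei, and classed pyknosed cells as mitotic or apoptotic. Tubulin, mitochondrial-mass and membrane-permeability phenotypes are per cents of the healthy-nucleus cells.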

HEK-293T = test: Multiplex assay against HEK293T; conditions: human; in short: as §1
U2OS = test: Multiplex assay against U2OS; conditions: human; in short: as §1
[1] = 12 h, 1 µM, compound concentration 1 uM
[2] = 12 h, 10 µM, compound concentration 10 uM
[3] = 24 h, 1 µM, compound concentration 1 uM
[4] = 24 h, 10 µM, compound concentration 10 uM
[5] = 48 h, 1 µM, compound concentration 1 uM
[6] = 48 h, 10 µM, compound concentration 10 uM

CC(F)(F)CN1CCOc2c(nn(-c3ccccc3Cl)c2-c2ccc(Cl)cc2)C1=O was tested, and the “Population Apoptotic (%)” value (Fibroblast; [1]) was 42% and 31%, the “Population Healthy Nuclei (%)” value (Fibroblast; [1]) was 66% and 48% and the “Population Hoechst High Intensity Objects (%)” value (Fibroblast; [1]) was 0%. The “Population Membrane Permeable-Phenotype (%)” value (Fibroblast; [1]) was 1%, the “Population Mitochondria Different-Phenotype (%)” value (Fibroblast; [1]) was 4% and 10% and the “Population Mitotic Cells (%)” value (Fibroblast; [1]) was 57% and 68%. For the same molecule, the “Population Normal (%)” value (Fibroblast; [1]) was 99% and 93%, the “Population Pyknosed Nuclei (%)” value (Fibroblast; [1]) was 15% and 25% and the “Population Tubulin-Different-Phenotype (%)” value (Fibroblast; [1]) was 61%. The “Total Cell Count” value (Fibroblast; [1]) was 125 and 122, the “Population Apoptotic (%)” value (Fibroblast; [2]) was 47% and 30% and the “Population Healthy Nuclei (%)” value (Fibroblast; [2]) was 66% and 53%. The “Population Hoechst High Intensity Objects (%)” value (Fibroblast; [2]) was 1% and 5%, the “Population Membrane Permeable-Phenotype (%)” value (Fibroblast; [2]) was 0% and 2% and the “Population Mitochondria Different-Phenotype (%)” value (Fibroblast; [2]) was 19% and 8%. For the same molecule, the “Population Mitotic Cells (%)” value (Fibroblast; [2]) was 52% and 70%, the “Population Normal (%)” value (Fibroblast; [2]) was 98% and 94% and the “Population Pyknosed Nuclei (%)” value (Fibroblast; [2]) was 17% and 15%. For the same molecule, the “Population Tubulin-Different-Phenotype (%)” value (Fibroblast; [2]) was 49% and 57%, the “Total Cell Count” value (Fibroblast; [2]) was 109 and 134 and the “Population Apoptotic (%)” value (Fibroblast; [3]) was 61% and 64%. The “Population Healthy Nuclei (%)” value (Fibroblast; [3]) was 65% and 52%, the “Population Hoechst High Intensity Objects (%)” value (Fibroblast; [3]) was 1% and 4% and the “Population Membrane Permeable-Phenotype (%)” value (Fibroblast; [3]) was 1%. For the same molecule, the “Population Mitochondria Different-Phenotype (%)” value (Fibroblast; [3]) was 2% and 10%, the “Population Mitotic Cells (%)” value (Fibroblast; [3]) was 38% and 36% and the “Population Normal (%)” value (Fibroblast; [3]) was 98% and 95%. The “Population Pyknosed Nuclei (%)” value (Fibroblast; [3]) was 15% and 20%, the “Population Tubulin-Different-Phenotype (%)” value (Fibroblast; [3]) was 75% and the “Total Cell Count” value (Fibroblast; [3]) was 119 and 129. For the same molecule, the “Population Apoptotic (%)” value (Fibroblast; [4]) was 33% and 35%, the “Population Healthy Nuclei (%)” value (Fibroblast; [4]) was 65% and 54% and the “Population Hoechst High Intensity Objects (%)” value (Fibroblast; [4]) was 0% and 1%. The “Population Membrane Permeable-Phenotype (%)” value (Fibroblast; [4]) was 0% and 6%, the “Population Mitochondria Different-Phenotype (%)” value (Fibroblast; [4]) was 26% and 10% and the “Population Mitotic Cells (%)” value (Fibroblast; [4]) was 66% and 64%. For the same molecule, the “Population Normal (%)” value (Fibroblast; [4]) was 99% and 98%, the “Population Pyknosed Nuclei (%)” value (Fibroblast; [4]) was 10% and 14% and the “Population Tubulin-Different-Phenotype (%)” value (Fibroblast; [4]) was 58% and 60%. The “Total Cell Count” value (Fibroblast; [4]) was 111 and 121, the “Population Apoptotic (%)” value (Fibroblast; [5]) was 56% and 40% and the “Population Healthy Nuclei (%)” value (Fibroblast; [5]) was 63% and 53%. The “Population Hoechst High Intensity Objects (%)” value (Fibroblast; [5]) was 1% and 4%, the “Population Membrane Permeable-Phenotype (%)” value (Fibroblast; [5]) was 4% and 1% and the “Population Mitotic Cells (%)” value (Fibroblast; [5]) was 43% and 60%. The “Population Normal (%)” value (Fibroblast; [5]) was 98% and 95%, the “Population Pyknosed Nuclei (%)” value (Fibroblast; [5]) was 11% and 7% and the “Population Tubulin-Different-Phenotype (%)” value (Fibroblast; [5]) was 35% and 72%. For the same molecule, the “Total Cell Count” value (Fibroblast; [5]) was 136 and 135, the “Population Apoptotic (%)” value (Fibroblast; [6]) was 78% and 54% and the “Population Healthy Nuclei (%)” value (Fibroblast; [6]) was 56% and 54%. For the same molecule, the “Population Hoechst High Intensity Objects (%)” value (Fibroblast; [6]) was 1%, the “Population Membrane Permeable-Phenotype (%)” value (Fibroblast; [6]) was 0% and 3% and the “Population Mitotic Cells (%)” value (Fibroblast; [6]) was 21% and 45%. The “Population Normal (%)” value (Fibroblast; [6]) was 98%, the “Population Pyknosed Nuclei (%)” value (Fibroblast; [6]) was 11% and 7% and the “Population Tubulin-Different-Phenotype (%)” value (Fibroblast; [6]) was 57%. The “Total Cell Count” value (Fibroblast; [6]) was 120 and 141, the “Population Apoptotic (%)” value (HEK-293T; [1]) was 29% and 64% and the “Population Healthy Nuclei (%)” value (HEK-293T; [1]) was 77% and 78%. For the same molecule, the “Population Membrane Permeable-Phenotype (%)” value (HEK-293T; [1]) was 0%, the “Population Mitochondria Different-Phenotype (%)” value (HEK-293T; [1]) was 43% and 53% and the “Population Mitotic Cells (%)” value (HEK-293T; [1]) was 70% and 35%. For the same molecule, the “Population Normal (%)” value (HEK-293T; [1]) was 93% and 91%, the “Population Pyknosed Nuclei (%)” value (HEK-293T; [1]) was 12% and 16% and the “Total Cell Count” value (HEK-293T; [1]) was 397 and 369. For the same molecule, the “Population Apoptotic (%)” value (HEK-293T; [2]) was 57% and 43%, the “Population Healthy Nuclei (%)” value (HEK-293T; [2]) was 73% and 75% and the “Population Membrane Permeable-Phenotype (%)” value (HEK-293T; [2]) was 0%. The “Population Mitochondria Different-Phenotype (%)” value (HEK-293T; [2]) was 78% and 84%, the “Population Mitotic Cells (%)” value (HEK-293T; [2]) was 42% and 56% and the “Population Normal (%)” value (HEK-293T; [2]) was 89% and 94%. The “Population Pyknosed Nuclei (%)” value (HEK-293T; [2]) was 22% and 18%, the “Total Cell Count” value (HEK-293T; [2]) was 384 and 397 and the “Population Apoptotic (%)” value (HEK-293T; [3]) was 25% and 43%. The “Population Healthy Nuclei (%)” value (HEK-293T; [3]) was 79% and 84%, the “Population Membrane Permeable-Phenotype (%)” value (HEK-293T; [3]) was 0% and the “Population Mitochondria Different-Phenotype (%)” value (HEK-293T; [3]) was 22% and 31%. For the same molecule, the “Population Mitotic Cells (%)” value (HEK-293T; [3]) was 74% and 56%, the “Population Normal (%)” value (HEK-293T; [3]) was 97% and 93% and the “Population Pyknosed Nuclei (%)” value (HEK-293T; [3]) was 11% and 8%. The “Total Cell Count” value (HEK-293T; [3]) was 568 and 478, the “Population Apoptotic (%)” value (HEK-293T; [4]) was 57% and 41% and the “Population Healthy Nuclei (%)” value (HEK-293T; [4]) was 76% and 80%. For the same molecule, the “Population Membrane Permeable-Phenotype (%)” value (HEK-293T; [4]) was 0%, the “Population Mitochondria Different-Phenotype (%)” value (HEK-293T; [4]) was 71% and 79% and the “Population Mitotic Cells (%)” value (HEK-293T; [4]) was 42% and 58%. The “Population Normal (%)” value (HEK-293T; [4]) was 92% and 94%, the “Population Pyknosed Nuclei (%)” value (HEK-293T; [4]) was 15% and the “Population Tubulin-Different-Phenotype (%)” value (HEK-293T; [4]) was 50%. The “Total Cell Count” value (HEK-293T; [4]) was 450 and 477, the “Population Apoptotic (%)” value (HEK-293T; [5]) was 22% and 25% and the “Population Healthy Nuclei (%)” value (HEK-293T; [5]) was 77% and 79%. For the same molecule, the “Population Membrane Permeable-Phenotype (%)” value (HEK-293T; [5]) was 1%, the “Population Mitochondria Different-Phenotype (%)” value (HEK-293T; [5]) was 14% and 23% and the “Population Mitotic Cells (%)” value (HEK-293T; [5]) was 77% and 74%. The “Population Normal (%)” value (HEK-293T; [5]) was 99% and 97%, the “Population Pyknosed Nuclei (%)” value (HEK-293T; [5]) was 7% and the “Population Tubulin-Different-Phenotype (%)” value (HEK-293T; [5]) was 8%. The “Total Cell Count” value (HEK-293T; [5]) was 1015 and 734, the “Population Apoptotic (%)” value (HEK-293T; [6]) was 55% and 35% and the “Population Healthy Nuclei (%)” value (HEK-293T; [6]) was 74% and 78%. For the same molecule, the “Population Membrane Permeable-Phenotype (%)” value (HEK-293T; [6]) was 0%, the “Population Mitochondria Different-Phenotype (%)” value (HEK-293T; [6]) was 62% and 68% and the “Population Mitotic Cells (%)” value (HEK-293T; [6]) was 44% and 65%. The “Population Normal (%)” value (HEK-293T; [6]) was 93%, the “Population Pyknosed Nuclei (%)” value (HEK-293T; [6]) was 11% and the “Total Cell Count” value (HEK-293T; [6]) was 540 and 558. For the same molecule, the “Population Apoptotic (%)” value (U2OS; [1]) was 81% and 100%, the “Population Healthy Nuclei (%)” value (U2OS; [1]) was 53% and 71% and the “Population Hoechst High Intensity Objects (%)” value (U2OS; [1]) was 2% and 0%. The “Population Membrane Permeable-Phenotype (%)” value (U2OS; [1]) was 3%, the “Population Mitotic Cells (%)” value (U2OS; [1]) was 18% and 0% and the “Population Normal (%)” value (U2OS; [1]) was 97% and 99%. The “Population Tubulin-Different-Phenotype (%)” value (U2OS; [1]) was 8% and 4%, the “Total Cell Count” value (U2OS; [1]) was 219 and 121 and the “Population Apoptotic (%)” value (U2OS; [2]) was 83% and 60%. The “Population Healthy Nuclei (%)” value (U2OS; [2]) was 62% and 71%, the “Population Hoechst High Intensity Objects (%)” value (U2OS; [2]) was 1% and the “Population Membrane Permeable-Phenotype (%)” value (U2OS; [2]) was 10%. The “Population Mitotic Cells (%)” value (U2OS; [2]) was 16% and 40%, the “Population Normal (%)” value (U2OS; [2]) was 98% and the “Population Tubulin-Different-Phenotype (%)” value (U2OS; [2]) was 14% and 5%. The “Total Cell Count” value (U2OS; [2]) was 216 and 130, the “Population Apoptotic (%)” value (U2OS; [3]) was 95% and 90% and the “Population Healthy Nuclei (%)” value (U2OS; [3]) was 55% and 71%. The “Population Hoechst High Intensity Objects (%)” value (U2OS; [3]) was 4% and 1%, the “Population Membrane Permeable-Phenotype (%)” value (U2OS; [3]) was 9% and the “Population Mitotic Cells (%)” value (U2OS; [3]) was 4% and 10%. For the same molecule, the “Population Normal (%)” value (U2OS; [3]) was 95% and 98%, the “Population Tubulin-Different-Phenotype (%)” value (U2OS; [3]) was 6% and 13% and the “Total Cell Count” value (U2OS; [3]) was 246 and 155. For the same molecule, the “Population Apoptotic (%)” value (U2OS; [4]) was 70% and 80%, the “Population Healthy Nuclei (%)” value (U2OS; [4]) was 63% and 77% and the “Population Hoechst High Intensity Objects (%)” value (U2OS; [4]) was 1%. For the same molecule, the “Population Mitotic Cells (%)” value (U2OS; [4]) was 29% and 20%, the “Population Normal (%)” value (U2OS; [4]) was 98% and the “Population Tubulin-Different-Phenotype (%)” value (U2OS; [4]) was 7% and 5%. The “Total Cell Count” value (U2OS; [4]) was 248 and 154, the “Population Apoptotic (%)” value (U2OS; [5]) was 94% and 89% and the “Population Healthy Nuclei (%)” value (U2OS; [5]) was 66% and 69%. For the same molecule, the “Population Hoechst High Intensity Objects (%)” value (U2OS; [5]) was 4% and 1%, the “Population Membrane Permeable-Phenotype (%)” value (U2OS; [5]) was 6% and 7% and the “Population Mitotic Cells (%)” value (U2OS; [5]) was 5% and 10%. For the same molecule, the “Population Normal (%)” value (U2OS; [5]) was 95% and 98%, the “Population Tubulin-Different-Phenotype (%)” value (U2OS; [5]) was 3% and 6% and the “Total Cell Count” value (U2OS; [5]) was 333 and 203. For the same molecule, the “Population Apoptotic (%)” value (U2OS; [6]) was 96% and 88%, the “Population Healthy Nuclei (%)” value (U2OS; [6]) was 68% and 72% and the “Population Hoechst High Intensity Objects (%)” value (U2OS; [6]) was 1% and 4%. The “Population Membrane Permeable-Phenotype (%)” value (U2OS; [6]) was 8%, the “Population Mitotic Cells (%)” value (U2OS; [6]) was 3% and 11% and the “Population Normal (%)” value (U2OS; [6]) was 98% and 95%. The “Population Tubulin-Different-Phenotype (%)” value (U2OS; [6]) was 6% and 4% and the “Total Cell Count” value (U2OS; [6]) was 322 and 204.
